Results: ChEMBL document CHEMBL1123757, “Selective thromboxane synthetase inhibitors and antihypertensive agents. New derivatives of 4-hydrazino-5H-pyridazino[4,5-b]indole, 4-hydrazinopyridazino[4,5-a]indole, and related compounds” (J Med Chem, 1987)

Experiments:
[1] = organism: Homo sapiens; experiment: In vitro inhibition of platelet aggregation induced by DD (PRP incubated for 5 minutes at 37 degree C) at 10e-5 M;No significance; type: functional
How it was run: (§1)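 Human venous blood anticoagulated with 3.8% sodium citrate (1:9). PRP from centrifugation at 800 rpm for 10 min at room temperature. Count adjusted with PPP to […]. Compound in saline with 10% ethylene glycol is added to PRP and incubated at 37 °C before the agonist. Agonists: ADP 2×10^-5 M, AA 0.6 mM, PGH2 2.8 μM, adrenaline 0.6 μM. Born absorbance aggregometry; n = 5.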

[2] = organism: Homo sapiens; experiment: In vitro inhibition of platelet aggregation induced by […] (PRP incubated for 5 minutes at 37 degree C) at 5 e-6 M;No significance; type: functional
[3] = test system: Rattus norvegicus; experiment: Antihypertensive activity in spontaneously hypertensive rats (SHR) measured by percentage fall in arterial pressure (AP) at 25 mg/kg administered intraperitoneally at 3 h;No significance; type: functional, organism-based; parameters: dose 25 mg/kg; conditions: Artery
How it was run: (§2)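 Unanesthetized Okamoto-strain SHR, male and female, 8 weeks old, 300–350 g, systolic pressure ≥190 mmHg, heart rate 400–650 beats/min; five animals per dose. Given ip at 2.5 mL/kg, dissolved or suspended in normal saline or saline with 0.2% (carboxymethyl)cellulose and 1.0% Tween 80. Tail AP and CR recorded by mechanical transduction at set times; reported as percentage fall from control.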

[4] = test system: Rattus norvegicus; experiment: Antihypertensive activity in spontaneously hypertensive rats (SHR) measured by percentage fall in arterial pressure (AP) at 25 mg/kg administered intraperitoneally at 5 h;No significance; type: functional, organism-based; parameters: dose 25 mg/kg; conditions: Artery; how it was run: as §2
[5] = organism: Homo sapiens; experiment: In vitro inhibition of platelet aggregation induced by AA (PRP incubated for 60 minutes at 37 degree C) at 10e-5 M;No significance; type: functional; how it was run: as §1
[6] = organism: Homo sapiens; experiment: In vitro inhibition of platelet aggregation induced by AA (PRP incubated for 60 minutes at 37 degree C) at 5e-6 M;No significance; type: functional; how it was run: as §1
[7] = organism: Homo sapiens; experiment: In vitro inhibition of platelet aggregation induced by ADP-II (PRP incubated for 5 minutes at 37 degree C) at 10e-5 M; type: functional; how it was run: as §1
[8] = organism: Homo sapiens; experiment: In vitro inhibition of platelet aggregation induced by ADP-II (PRP incubated for 60 minutes at 37 degree C) at 10e-5 M; type: functional; conditions: 1 h; how it was run: as §1
[9] = test system: Rattus norvegicus; experiment: Antihypertensive activity in spontaneously hypertensive rats (SHR) measured by percentage fall in cardiac rhythm (CR) at 25 mg/kg administered intraperitoneally at 24 h; type: functional, Heart; conditions: route intraperitoneal; how it was run: as §2
[10] = test system: Rattus norvegicus; experiment: Antihypertensive activity in spontaneously hypertensive rats (SHR) measured by percentage fall in cardiac rhythm (CR) at 25 mg/kg administered intraperitoneally at 3 h; type: functional, Heart; conditions: route intraperitoneal; how it was run: as §2
[11] = test system: Rattus norvegicus; experiment: Antihypertensive activity in spontaneously hypertensive rats (SHR) measured by percentage fall in cardiac rhythm (CR) at 25 mg/kg administered intraperitoneally at 5 h; type: functional, Heart; conditions: route intraperitoneal
How it was run: (§3)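 Conscious SHR (Okamoto strain), 8 weeks old, male and female, 300–350 g, systolic BP ≥190 mmHg, CR 400–650 beats/min. Given ip or po at 2.5 mL/kg in normal saline or saline with 0.2% (carboxymethyl)cellulose and 1.0% Tween 80. Tail AP and CR recorded by mechanical transduction at 1, 3, 5 and 24 h, five animals per dose. Effect expressed as % fall versus control.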

[12] = test system: Rattus norvegicus; experiment: Antihypertensive activity in spontaneously hypertensive rats (SHR) measured by percentage fall in arterial pressure (AP) at 25 mg/kg administered intraperitoneally at 24 h;No significance; type: functional, organism-based; parameters: dose 25 mg/kg; conditions: Artery; how it was run: as §2
[13] = test system: Rattus norvegicus; experiment: Antihypertensive activity in spontaneously hypertensive rats (SHR) measured by percentage fall in arterial pressure (AP) at 25 mg/kg administered perorally at 5 h; No significance; type: functional, organism-based; parameters: dose 25 mg/kg; conditions: Artery
How it was run: (§4)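 Oral dosing at 2.5 mL/kg to unanesthetized male and female Okamoto-strain SHR (8 weeks old, 300–350 g, systolic pressure ≥190 mmHg, heart rate 400–650 beats/min), five per dose. Vehicle was normal saline or saline with 0.2% (carboxymethyl)cellulose and 1.0% Tween 80. AP measured on the tail by mechanical transduction at set times; expressed as percentage fall from control.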

[14] = test system: Rattus norvegicus; experiment: Antihypertensive activity in spontaneously hypertensive rats (SHR) measured by percentage fall in arterial pressure (AP) at 5 mg/kg administered perorally at 24 h; No significance; type: functional, organism-based; parameters: dose 5 mg/kg; conditions: Artery; how it was run: as §4
[15] = test system: Rattus norvegicus; experiment: Antihypertensive activity in spontaneously hypertensive rats (SHR) measured by percentage fall in arterial pressure (AP) at 5 mg/kg administered perorally at 5 h; No significance; type: functional, organism-based; parameters: dose 5 mg/kg; conditions: Artery; how it was run: as §4
[16] = test system: Rattus norvegicus; experiment: Antihypertensive activity in spontaneously hypertensive rats (SHR) measured by percentage fall in cardiac rhythm (CR) at 5 mg/kg administered perorally at 24 h; No significance; type: functional, organism-based; parameters: dose 5 mg/kg; conditions: Heart; how it was run: as §3
[17] = test system: Rattus norvegicus; experiment: Antihypertensive activity in spontaneously hypertensive rats (SHR) measured by percentage fall in arterial pressure (AP) at 1 mg/kg administered intraperitoneally at 24 h; No significance; type: functional, organism-based; parameters: dose 1 mg/kg; conditions: Artery; how it was run: as §2
[18] = test system: Rattus norvegicus; experiment: Antihypertensive activity in spontaneously hypertensive rats (SHR) measured by percentage fall in cardiac rhythm (CR) at 25 mg/kg administered intraperitoneally at 1 h;No significance; type: functional, organism-based; parameters: dose 25 mg/kg; conditions: Heart; how it was run: as §2
[19] = test system: Rattus norvegicus; experiment: Antihypertensive activity in spontaneously hypertensive rats (SHR) measured by percentage fall in cardiac rhythm (CR) at 25 mg/kg administered perorally at 5 h; No significance; type: functional, organism-based; parameters: dose 25 mg/kg; conditions: Heart; how it was run: as §3
[20] = test system: Rattus norvegicus; experiment: Antihypertensive activity in spontaneously hypertensive rats (SHR) measured by percentage fall in cardiac rhythm (CR) at 5 mg/kg administered intraperitoneally at 1 h;No significance; type: functional, organism-based; parameters: dose 5 mg/kg; conditions: Heart; how it was run: as §3
[21] = test system: Rattus norvegicus; experiment: Antihypertensive activity in spontaneously hypertensive rats (SHR) measured by percentage fall in cardiac rhythm (CR) at 5 mg/kg administered intraperitoneally at 24 h; No significance; type: functional, organism-based; parameters: dose 5 mg/kg; conditions: Heart; how it was run: as §3
[22] = test system: Rattus norvegicus; experiment: Antihypertensive activity in spontaneously hypertensive rats (SHR) measured by percentage fall in arterial pressure (AP) at 25 mg/kg administered perorally at 24 h; No significance; type: functional, organism-based; parameters: dose 25 mg/kg; conditions: Artery; how it was run: as §4
[23] = test system: Rattus norvegicus; experiment: Antihypertensive activity in spontaneously hypertensive rats (SHR) measured by percentage fall in cardiac rhythm (CR) at 25 mg/kg administered perorally at 3 h;No significance; type: functional, organism-based; parameters: dose 25 mg/kg; conditions: Heart; how it was run: as §3
[24] = test system: Rattus norvegicus; experiment: Antihypertensive activity in spontaneously hypertensive rats (SHR) measured by percentage fall in cardiac rhythm (CR) at 5 mg/kg administered intraperitoneally at 3 h;No significance; type: functional, organism-based; parameters: dose 5 mg/kg; conditions: Heart; how it was run: as §3
[25] = test system: Rattus norvegicus; experiment: Antihypertensive activity in spontaneously hypertensive rats (SHR) measured by percentage fall in cardiac rhythm (CR) at 5 mg/kg administered perorally at 3 h;No significance; type: functional, organism-based; parameters: dose 5 mg/kg; conditions: Heart; how it was run: as §3
[26] = test system: Rattus norvegicus; experiment: Antihypertensive activity in spontaneously hypertensive rats (SHR) measured by percentage fall in cardiac rhythm (CR) at 25 mg/kg administered intraperitoneally at 24 h;No significance; type: functional, organism-based; parameters: dose 25 mg/kg; conditions: Heart; how it was run: as §2
[27] = test system: Rattus norvegicus; experiment: Antihypertensive activity in spontaneously hypertensive rats (SHR) measured by percentage fall in arterial pressure (AP) at 1 mg/kg administered intraperitoneally at 5 h; No significance; type: functional, organism-based; parameters: dose 1 mg/kg; conditions: Artery; how it was run: as §2
[28] = test system: Rattus norvegicus; experiment: Antihypertensive activity in spontaneously hypertensive rats (SHR) measured by percentage fall in cardiac rhythm (CR) at 25 mg/kg administered perorally at 24 h; No significance; type: functional, organism-based; parameters: dose 25 mg/kg; conditions: Heart; how it was run: as §3
[29] = test system: Rattus norvegicus; experiment: Antihypertensive activity in spontaneously hypertensive rats (SHR) measured by percentage fall in cardiac rhythm (CR) at 5 mg/kg administered perorally at 5 h; No significance; type: functional, organism-based; parameters: dose 5 mg/kg; conditions: Heart; how it was run: as §3
[30] = test system: Rattus norvegicus; experiment: Percent fall in systolic blood pressure, directly measured on carotid (iv on the jugular vein) of spontaneously hypertensive rats at 1 mg/kg after 180 minutes; No significance; type: functional, organism-based; parameters: dose 1 mg/kg; conditions: Artery
How it was run: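 Anesthetized (sodium pentobarbital, 70 mg/kg) male and female Okamoto SHR, 8 weeks old, 300–350 g. Given iv into the jugular vein in normal saline. Arterial pressure and cardiac rhythm are recorded directly from the carotid by polygraph at set times after dosing. Each is expressed as percent change from the pre-dose control value.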

[31] = organism: Homo sapiens; experiment: In vitro inhibition of platelet aggregation induced by […] (PRP incubated for 5 minutes at 37 degree C) at 10e-5 M; No significance; type: functional
[32] = test system: Rattus norvegicus; experiment: Antihypertensive activity in spontaneously hypertensive rats (SHR) measured by percentage fall in arterial pressure (AP) at 25 mg/kg administered intraperitoneally at 5 h; type: functional, Artery; conditions: route intraperitoneal; how it was run: as §2
[33] = test system: Rattus norvegicus; experiment: Antihypertensive activity in spontaneously hypertensive rats (SHR) measured by percentage fall in cardiac rhythm (CR) at 25 mg/kg administered intraperitoneally at 1 h; type: functional, Heart; conditions: route intraperitoneal; how it was run: as §2
[34] = organism: Homo sapiens; experiment: In vitro inhibition of platelet aggregation induced by AA (PRP incubated for 60 minutes at 37 degree C) at 10e-5 M; No significance; type: functional; how it was run: as §1
[35] = organism: Homo sapiens; experiment: In vitro inhibition of platelet aggregation induced by ADP-II (PRP incubated for 5 minutes at 37 degree C) at 10e-5 M; No significance; type: functional; how it was run: as §1
[36] = test system: Rattus norvegicus; experiment: Antihypertensive activity in spontaneously hypertensive rats (SHR) measured by percentage fall in cardiac rhythm (CR) at 25 mg/kg administered intraperitoneally at 5 h; No significance; type: functional, organism-based; parameters: dose 25 mg/kg; conditions: Heart; how it was run: as §3
[37] = test system: Rattus norvegicus; experiment: Antihypertensive activity in spontaneously hypertensive rats (SHR) measured by percentage fall in arterial pressure (AP) at 25 mg/kg administered intraperitoneally at 1 h; type: functional, Artery; conditions: route intraperitoneal; how it was run: as §2
[38] = test system: Rattus norvegicus; experiment: Antihypertensive activity in spontaneously hypertensive rats (SHR) measured by percentage fall in arterial pressure (AP) at 25 mg/kg administered intraperitoneally at 3 h; type: functional, Artery; conditions: route intraperitoneal; how it was run: as §2

Compound: Oc1ccc2[nH]c3c(O)nncc3c2c1
- inhibition [1]: No significant values
- inhibition [2]: No significant values
- Decrease in AP [3]: No significant values
- Decrease in AP [4]: No significant values
- inhibition [5]: No significant values
- inhibition [6]: No significant values
- inhibition at 10 µM [7]: 87%
- inhibition at 10 µM [8]: 100%
- Decrease in CR [9]: -8%
- Decrease in CR [10]: -11%
- Decrease in CR [11]: -7%
- Decrease in AP [12]: No significant values

Compound: CCOc1ccc2[nH]c3c(NN)nncc3c2c1
- inhibition [1]: No significant values
- Decrease in AP [13]: No significant values
- Decrease in AP [14]: No significant values
- Decrease in AP [15]: No significant values
- Decrease in CR [16]: No significant values
- inhibition [5]: No significant values
- Decrease in AP [17]: No significant values
- Decrease in CR [18]: No significant values
- Decrease in CR [19]: No significant values
- Decrease in CR [20]: No significant values
- Decrease in CR [21]: No significant values
- Decrease in blood pressure [22]: No significant values
- Decrease in blood pressure [23]: No significant values
- Decrease in blood pressure [24]: No significant values
- Decrease in blood pressure [25]: No significant values
- Decrease in CR [26]: No significant values
- Decrease in AP [27]: No significant values
- Decrease in AP [28]: No significant values
- Decrease in AP [29]: No significant values
- Decrease in AP [30]: No significant values

Compound: COc1ccc2[nH]c3c(O)nncc3c2c1
- inhibition [31]: No significant values
- Decrease in AP [32]: 5%
- Decrease in CR [33]: 7%
- inhibition [34]: No significant values
- inhibition [35]: No significant values
- inhibition at 10 µM [8]: 100%
- inhibition [36]: No significant values
- Decrease in CR [10]: 5%
- Decrease in AP [37]: 10%
- Decrease in AP [38]: 10%
